Reference: paper PMC6044901 (ACS Omega, 2018)
Blank lines part the entries; values can stand above or below the molecule they belong to.

Assays:
[1] = PK after iv injection in mice; type: in vivo; details: iv 1 mg/kg, GLP-1 ELISA, T1/2 elim unavailable
Outline: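 Male ICR mice, 6 weeks old, n = 3, given a single iv injection: 1 mg/kg as GLP-1 peptide-equivalent weight for screening, or 300 nmol/kg. Tail-vein blood taken at 0, 12, 24, 48, 72, 96, 120 and 144 h; plasma stored at −80 °C. Active GLP-1 ELISA with a four-parameter logistic standard curve. Half-life computed; mean of three measurements.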

[2] = PK after sc injection in mice; type: in vivo; details: male, Crl:CD1 (ICR), mouse, plasma, 100 nmol/kg
Outline: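 Male ICR mice, 6 weeks old, n = 3, given a single sc injection: test compound at 100 or 300 nmol/kg, or liraglutide at 100 nmol/kg. Tail-vein plasma sampled at 0–144 h (0, 12, 24, 48, 72, 96, 120, 144 h) and stored at −80 °C. Active GLP-1 ELISA with a four-parameter logistic fit. Bioavailability from sc and iv dosing run in parallel.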

[3] = iv; cited from earlier work
[4] = nonhuman primate; cited from earlier work

plasma immunoreactive GLP-1 level at 48 h after iv injection [1]: below the detection limit
MRT [2]: 15.5 h
Molecule: CCCCCCCCCCCCCCCC(=O)N[C@@H](CCC(=O)NCCCC[C@H](NC(=O)[C@H](C)NC(=O)[C@H](C)NC(=O)[C@H](CCC(N)=O)NC(=O)CNC(=O)[C@H](CCC(=O)O)NC(=O)[C@H](CC(C)C)NC(=O)[C@H](Cc1ccc(O)cc1)NC(=O)[C@H](CO)NC(=O)[C@H](CO)NC(=O)[C@@H](NC(=O)[C@H](CC(=O)O)NC(=O)[C@H](CO)NC(=O)[C@@H](NC(=O)[C@H](Cc1ccccc1)NC(=O)[C@@H](NC(=O)CNC(=O)[C@H](CCC(=O)O)NC(=O)[C@H](C)NC(=O)[C@@H](N)Cc1cnc[nH]1)[C@@H](C)O)[C@@H](C)O)C(C)C)C(=O)N[C@@H](CCC(=O)O)C(=O)N[C@@H](Cc1ccccc1)C(=O)N[C@H](C(=O)N[C@@H](C)C(=O)N[C@@H](Cc1c[nH]c2ccccc12)C(=O)N[C@@H](CC(C)C)C(=O)N[C@H](C(=O)N[C@@H](CCCNC(=N)N)C(=O)NCC(=O)N[C@@H](CCCNC(=N)N)C(=O)NCC(=O)O)C(C)C)[C@@H](C)CC)C(=O)O [liraglutide, reference compound]

Molecule: Glucagon-like peptide-1 [GLP-1]
half-life (T1/2 elim) injected intravenously [3]: ≤ 2 min

B1: 99 kDa HPN-conjugated G-CSF: 99 kDa heparosan-conjugated G-CSF, ref 39 (conjugate, UniProt P09919 31-207, looked up)
Granulocyte …: TPLGPASSLPQSFLLKCLEQVRKIQGDGAALQEKLVSECATYKLCHPEELVLLGHSLGIPWAPLSSCPSQALQLAGCLSQLHSGLFLYQGLLQALEGISPELGPTLDTLQLDVADFATTIWQQMEELGMAPALQPTQGAMPAFASAFQRRAGGVLVASHLQSFLEVSYRVLRHLAQP
modifications: 99 kDa heparosan conjugate
T1/2 elim [4]: 190 h
